Measured values gathered from unrelated publications.
Protocols differ between the studies behind these lines.
DRD3: D(3) dopamine receptor (DRD3, Homo sapiens, UniProt P35462)
SLC6A3: Sodium-dependent dopamine transporter (SLC6A3, Homo sapiens, UniProt Q01959)
PPARG: Peroxisome proliferator-activated receptor gamma (PPARG, Homo sapiens, UniProt P37231)
CA12: Carbonic anhydrase 12 (CA12, Homo sapiens, UniProt O43570)
CASP3: Caspase-3 (CASP3, Homo sapiens, UniProt P42574)

SMILES	target	test	setting	Ki
COc1ccc2c(c1)C(=O)N(CCCN1CCN(c3ccccc3OC)CC1)C2	DRD3	ligand displacement, radioligand		389 nM
CCCCN1CCC(COC(=O)c2ccc(N)c(OCF)c2)CC1	SLC6A3	cell-free assay, radioligand		> 10000 nM
CN(CCCCNC(=O)c1ccc2scnc2c1)[C@@H]1Cc2cccc3[nH]c(=O)n(c23)C1	DRD3	ligand displacement, radioligand	cell membranes	427 nM
CN(CCOc1ccc(CC2SC(=O)N(CC(=O)OC(C)(C)C)C2=O)cc1)c1ccccn1 (stereo not shown)	PPARG	ligand displacement, TR-FRET		103 nM
CC1(C)C=Cc2c(cc3oc(-c4ccccc4)c(O)c(=O)c3c2O)O1	PPARG	cell-free assay, TR-FRET		3200 nM
NS(=O)(=O)c1ccc(-n2nccc2-c2ccc(N3CCCCC3)cc2)cc1	CA12	enzyme activity, inhibitor, stopped-flow		298 nM
C=CCc1ccc(O)c(-c2ccc(O)c(CC=C)c2)c1	PPARG	ligand displacement, TR-FRET		2000 nM
CN1CCN(c2ccc(-c3ccnn3-c3ccc(S(N)(=O)=O)cc3)cc2)CC1	CA12	enzyme activity, inhibitor, stopped-flow		404 nM
O=c1c(O)c(-c2ccc(O)c(O)c2)oc2cc(O)cc(O)c12	CASP3	enzyme activity, inhibitor, fluorescence		96400 nM
CCCC[C@H](NC(=O)[C@H](C)c1c(C)[nH]c2ccc(O)cc12)c1ncc(-c2cc3ccccc3nc2OC)[nH]1	Prostaglandin F2-alpha receptor (PTGFR, Homo sapiens, UniProt P43088)	cell-free assay		8980 nM
CN(CCCCNC(=O)c1nc2ccccc2s1)[C@@H]1Cc2cccc3[nH]c(=O)n(c23)C1	DRD3	ligand displacement, radioligand	cell membranes	403 nM
Cc1nc2cc(OCCCCN3CCN(c4cccc(Cl)c4Cl)CC3)ccc2s1	SLC6A3	ligand displacement, radioligand		690 nM
O=c1c(O)c(-c2cc(O)c(O)c(O)c2)oc2cc(O)cc(O)c12	CASP3	enzyme activity, inhibitor, fluorescence		68700 nM
Oc1cccc(CCC2=NCCN2Cc2ccccc2)c1	DRD3	ligand displacement, radioligand		1260 nM
CCCN(CCCCNC(=O)c1cc2ccccc2[nH]1)[C@H]1CNc2ccccc2C1	DRD3	ligand displacement, radioligand	cell membranes	1.34 nM
OC[C@@]12C[C@@H]1[C@@H](n1cnc3c(NC(C4CCCC4)C4CCCC4)nc(Cl)cc31)[C@H](O)[C@@H]2O	SLC6A3	cell-free assay, radioligand		3900 nM
CN(CCCCNC(=O)c1cc2ccccc2[nH]1)[C@@H]1Cc2cccc3[nH]c(=O)n(c23)C1	DRD3	ligand displacement, radioligand	cell membranes	82.7 nM
CNc1nc2cc(OCCCCN3CCC(c4cccc(Cl)c4Cl)CC3)ccc2s1	SLC6A3	ligand displacement, radioligand		2100 nM
CC(=O)N[C@@H](CCCCNC(=O)CSCCNC(=O)CCNC(=O)[C@H](O)C(C)(C)COP(=O)(O)OP(=O)(O)OC[C@H]1O[C@@H](n2cnc3c(N)ncnc32)[C@H](O)[C@@H]1OP(=O)(O)O)C(N)=O	Histone acetyltransferase type B catalytic subunit (Homo sapiens, UniProt O14929)	enzyme activity, inhibitor, radiometric		74800 nM
